According to ChEMBL document CHEMBL2311295 (J Med Chem, 2013):
pIC50: −log10 of the molar value.

Legend:
HCT-116 = assay: Cytotoxicity against human HCT116 cells after 72 hrs by phosphatase assay; assay type: functional, cell-based; settings: HCT-116, 72 h
How it was run: (§1)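 Cells diluted to 30,000 cells/mL in DMEM with 10% FBS and seeded into 96-well plates (100 μL per well), then grown 24 h at 37 °C under 5% CO2. Test agents were made as 1 mM DMSO stocks with 10-fold serial dilutions and tested at six concentrations over 0–1,000 nM or 0–10,000 nM, in duplicate, for 72 h. Acid phosphatase read-out: substrate in 0.1 M NaOAc pH 5.5 with 0.1% Triton X-100, 15 min at 37 °C, stopped with NaOH, A405.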

HCT-116/VM46 = assay: Cytotoxicity against vinblastine-resistant human HCT116/VM46 cells after 72 hrs by phosphatase assay; assay type: functional, cell-based; settings: HCT-116/VM46, 72 h
How it was run: as §1, with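 “A405. IC50 is the mean of 4–16 determinations.” for “A405.”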

| SMILES | pIC50 (HCT-116) | pIC50 (HCT-116/VM46) |
| --- | --- | --- |
| CC[C@]1(N=C=S)C[C@H]2CN(CCc3c([nH]c4ccccc34)[C@@](C(=O)OC)(c3cc4c(cc3OC)N(C)[C@H]3[C@@](O)(C(=O)OC)[C@H](OC(C)=O)[C@]5(CC)C=CCN6CC[C@]43[C@@H]65)C2)C1 | 6.28 |  |
| CC[C@]1(NC(=O)Oc2ccc([N+](=O)[O-])cc2)C[C@H]2CN(CCc3c([nH]c4ccccc34)[C@@](C(=O)OC)(c3cc4c(cc3OC)N(C)[C@H]3[C@@](O)(C(=O)OC)[C@H](OC(C)=O)[C@]5(CC)C=CCN6CC[C@]43[C@@H]65)C2)C1 | 7.26 |  |
| CC[C@]1(NC(=O)Nc2ccc(Cl)cc2)C[C@H]2CN(CCc3c([nH]c4ccccc34)[C@@](C(=O)OC)(c3cc4c(cc3OC)N(C)[C@H]3[C@@](O)(C(=O)OC)[C@H](OC(C)=O)[C@]5(CC)C=CCN6CC[C@]43[C@@H]65)C2)C1 | 8.17 | 6.23 |
| CC[C@]1(NC(=O)Nc2ccc(F)cc2)C[C@H]2CN(CCc3c([nH]c4ccccc34)[C@@](C(=O)OC)(c3cc4c(cc3OC)N(C)[C@H]3[C@@](O)(C(=O)OC)[C@H](OC(C)=O)[C@]5(CC)C=CCN6CC[C@]43[C@@H]65)C2)C1 | 8.41 | 6.40 |
| CCNC(=O)N(C)[C@@]1(CC)C[C@H]2CN(CCc3c([nH]c4ccccc34)[C@@](C(=O)OC)(c3cc4c(cc3OC)N(C)[C@H]3[C@@](O)(C(=O)OC)[C@H](OC(C)=O)[C@]5(CC)C=CCN6CC[C@]43[C@@H]65)C2)C1 | 6.28 | 5.07 |
| CC[C@]1(NC(=O)NCc2ccccc2)C[C@H]2CN(CCc3c([nH]c4ccccc34)[C@@](C(=O)OC)(c3cc4c(cc3OC)N(C)[C@H]3[C@@](O)(C(=O)OC)[C@H](OC(C)=O)[C@]5(CC)C=CCN6CC[C@]43[C@@H]65)C2)C1 | 8.14 | 6.13 |
| CC[C@]1(NC(=O)N2CCOCC2)C[C@H]2CN(CCc3c([nH]c4ccccc34)[C@@](C(=O)OC)(c3cc4c(cc3OC)N(C)[C@H]3[C@@](O)(C(=O)OC)[C@H](OC(C)=O)[C@]5(CC)C=CCN6CC[C@]43[C@@H]65)C2)C1 | 8.35 | 6.44 |
| CC[C@]1(NC(=S)Nc2ccccc2)C[C@H]2CN(CCc3c([nH]c4ccccc34)[C@@](C(=O)OC)(c3cc4c(cc3OC)N(C)[C@H]3[C@@](O)(C(=O)OC)[C@H](OC(C)=O)[C@]5(CC)C=CCN6CC[C@]43[C@@H]65)C2)C1 | 7.40 | 6.19 |
| CC[C@]1(NC(=O)OC)C[C@H]2CN(CCc3c([nH]c4ccccc34)[C@@](C(=O)OC)(c3cc4c(cc3OC)N(C)[C@H]3[C@@](O)(C(=O)OC)[C@H](OC(C)=O)[C@]5(CC)C=CCN6CC[C@]43[C@@H]65)C2)C1 | 7.12 |  |
| CC[C@]1(NC(N)=O)C[C@H]2CN(CCc3c([nH]c4ccccc34)[C@@](C(=O)OC)(c3cc4c(cc3OC)N(C)[C@H]3[C@@](O)(C(=O)OC)[C@H](OC(C)=O)[C@]5(CC)C=CCN6CC[C@]43[C@@H]65)C2)C1 | 8.12 | 5.36 |
| CC[C@]1(OC(=O)N(C)C)C[C@H]2CN(CCc3c([nH]c4ccccc34)[C@@](C(=O)OC)(c3cc4c(cc3OC)N(C)[C@H]3[C@@](O)(C(=O)OC)[C@H](OC(C)=O)[C@]5(CC)C=CCN6CC[C@]43[C@@H]65)C2)C1 | 5.33 | 5.04 |
| CCCCNC(=O)N[C@@]1(CC)C[C@H]2CN(CCc3c([nH]c4ccccc34)[C@@](C(=O)OC)(c3cc4c(cc3OC)N(C)[C@H]3[C@@](O)(C(=O)OC)[C@H](OC(C)=O)[C@]5(CC)C=CCN6CC[C@]43[C@@H]65)C2)C1 | 8.34 | 6.57 |
| CC[C@]1(NC(=O)NC2CCCCC2)C[C@H]2CN(CCc3c([nH]c4ccccc34)[C@@](C(=O)OC)(c3cc4c(cc3OC)N(C)[C@H]3[C@@](O)(C(=O)OC)[C@H](OC(C)=O)[C@]5(CC)C=CCN6CC[C@]43[C@@H]65)C2)C1 | 8.27 | 6.35 |
| CC[C@]1(NC)C[C@H]2CN(CCc3c([nH]c4ccccc34)[C@@](C(=O)OC)(c3cc4c(cc3OC)N(C)[C@H]3[C@@](O)(C(=O)OC)[C@H](OC(C)=O)[C@]5(CC)C=CCN6CC[C@]43[C@@H]65)C2)C1 | 7.22 | 5.07 |
| CC[C@]1(N=[N+]=[N-])C[C@H]2CN(CCc3c([nH]c4ccccc34)[C@@](C(=O)OC)(c3cc4c(cc3OC)N(C)[C@H]3[C@@](O)(C(=O)OC)[C@H](OC(C)=O)[C@]5(CC)C=CCN6CC[C@]43[C@@H]65)C2)C1 | 6.16 |  |
| CCN(CC)C(=O)N[C@@]1(CC)C[C@H]2CN(CCc3c([nH]c4ccccc34)[C@@](C(=O)OC)(c3cc4c(cc3OC)N(C)[C@H]3[C@@](O)(C(=O)OC)[C@H](OC(C)=O)[C@]5(CC)C=CCN6CC[C@]43[C@@H]65)C2)C1 | 8.17 | 6.35 |

| SMILES | pIC50 (HCT-116) | pIC50 (HCT-116/VM46) |
| --- | --- | --- |
| CC[C@]1(NC(=O)NC(C)(C)C)C[C@H]2CN(CCc3c([nH]c4ccccc34)[C@@](C(=O)OC)(c3cc4c(cc3OC)N(C)[C@H]3[C@@](O)(C(=O)OC)[C@H](OC(C)=O)[C@]5(CC)C=CCN6CC[C@]43[C@@H]65)C2)C1 | 7.70 | 6.17 |
| CC[C@@H]1C[C@H]2CN(CCc3c([nH]c4ccccc34)[C@@](C(=O)OC)(c3cc4c(cc3OC)N(C)[C@H]3[C@@](O)(C(=O)OC)[C@H](OC(C)=O)[C@]5(CC)C=CCN6CC[C@]43[C@@H]65)C2)C1 [ROSEAMINE] | 7.22 |  |
| CC[C@]1(NC(N)=S)C[C@H]2CN(CCc3c([nH]c4ccccc34)[C@@](C(=O)OC)(c3cc4c(cc3OC)N(C)[C@H]3[C@@](O)(C(=O)OC)[C@H](OC(C)=O)[C@]5(CC)C=CCN6CC[C@]43[C@@H]65)C2)C1 | 8.11 | 5.70 |
| CC[C@]1(NC(C)=O)C[C@H]2CN(CCc3c([nH]c4ccccc34)[C@@](C(=O)OC)(c3cc4c(cc3OC)N(C)[C@H]3[C@@](O)(C(=O)OC)[C@H](OC(C)=O)[C@]5(CC)C=CCN6CC[C@]43[C@@H]65)C2)C1 | 7.05 |  |
| CC[C@]1(NC(=O)Nc2ccc(C(F)(F)F)cc2)C[C@H]2CN(CCc3c([nH]c4ccccc34)[C@@](C(=O)OC)(c3cc4c(cc3OC)N(C)[C@H]3[C@@](O)(C(=O)OC)[C@H](OC(C)=O)[C@]5(CC)C=CCN6CC[C@]43[C@@H]65)C2)C1 | 8.15 | 6.21 |
| CC[C@]1(NC(=O)Nc2ccccc2)C[C@H]2CN(CCc3c([nH]c4ccccc34)[C@@](C(=O)OC)(c3cc4c(cc3OC)N(C)[C@H]3[C@@](O)(C(=O)OC)[C@H](OC(C)=O)[C@]5(CC)C=CCN6CC[C@]43[C@@H]65)C2)C1 | 8.29 | 6.41 |
| CC[C@]1(NC(=O)NCCO)C[C@H]2CN(CCc3c([nH]c4ccccc34)[C@@](C(=O)OC)(c3cc4c(cc3OC)N(C)[C@H]3[C@@](O)(C(=O)OC)[C@H](OC(C)=O)[C@]5(CC)C=CCN6CC[C@]43[C@@H]65)C2)C1 | 8.06 | < 6.00 |
| CC[C@]1(NC(=S)N(C)C)C[C@H]2CN(CCc3c([nH]c4ccccc34)[C@@](C(=O)OC)(c3cc4c(cc3OC)N(C)[C@H]3[C@@](O)(C(=O)OC)[C@H](OC(C)=O)[C@]5(CC)C=CCN6CC[C@]43[C@@H]65)C2)C1 | 8.06 | 6.60 |
| CC[C@]1(NC(=S)NCCc2ccc(F)cc2)C[C@H]2CN(CCc3c([nH]c4ccccc34)[C@@](C(=O)OC)(c3cc4c(cc3OC)N(C)[C@H]3[C@@](O)(C(=O)OC)[C@H](OC(C)=O)[C@]5(CC)C=CCN6CC[C@]43[C@@H]65)C2)C1 | 7.22 | 6.12 |
| CC[C@]1(NC(=O)NCc2ccccn2)C[C@H]2CN(CCc3c([nH]c4ccccc34)[C@@](C(=O)OC)(c3cc4c(cc3OC)N(C)[C@H]3[C@@](O)(C(=O)OC)[C@H](OC(C)=O)[C@]5(CC)C=CCN6CC[C@]43[C@@H]65)C2)C1 | 8.25 | 6.17 |
| CC[C@]1(N)C[C@H]2CN(CCc3c([nH]c4ccccc34)[C@@](C(=O)OC)(c3cc4c(cc3OC)N(C)[C@H]3[C@@](O)(C(=O)OC)[C@H](OC(C)=O)[C@]5(CC)C=CCN6CC[C@]43[C@@H]65)C2)C1 | 6.22 | < 5.00 |
| CC[C@]1(NC(=O)NCCc2ccccc2)C[C@H]2CN(CCc3c([nH]c4ccccc34)[C@@](C(=O)OC)(c3cc4c(cc3OC)N(C)[C@H]3[C@@](O)(C(=O)OC)[C@H](OC(C)=O)[C@]5(CC)C=CCN6CC[C@]43[C@@H]65)C2)C1 | 8.20 | 6.23 |
| CC[C@]1(NC(=O)Nc2ccc(OC)cc2)C[C@H]2CN(CCc3c([nH]c4ccccc34)[C@@](C(=O)OC)(c3cc4c(cc3OC)N(C)[C@H]3[C@@](O)(C(=O)OC)[C@H](OC(C)=O)[C@]5(CC)C=CCN6CC[C@]43[C@@H]65)C2)C1 | 8.70 | 6.64 |
| CC[C@]1(SC#N)C[C@H]2CN(CCc3c([nH]c4ccccc34)[C@@](C(=O)OC)(c3cc4c(cc3OC)N(C)[C@H]3[C@@](O)(C(=O)OC)[C@H](OC(C)=O)[C@]5(CC)C=CCN6CC[C@]43[C@@H]65)C2)C1 | 6.26 |  |
| CC[C@]1(NC=O)C[C@H]2CN(CCc3c([nH]c4ccccc34)[C@@](C(=O)OC)(c3cc4c(cc3OC)N(C)[C@H]3[C@@](O)(C(=O)OC)[C@H](OC(C)=O)[C@]5(CC)C=CCN6CC[C@]43[C@@H]65)C2)C1 | 7.07 |  |
